Source: ChEMBL document CHEMBL4130395, “Meroterpenoids with Protein Tyrosine Phosphatase 1B Inhibitory Activity from a Hyrtios sp. Marine Sponge” (J Nat Prod, 2017)
The source made the active and inactive calls. The rule behind the calls is not given here.

How the values were obtained:
HL-60 = test: Cytotoxicity against human HL60 cells at 30 uM after 48 hrs by MTS assay; format: cell-based; settings: hl-60, 48 h
How it was run: (§1)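 Cells seeded in 96-well plates and grown 24 h, then treated 48 h with compound dissolved in DMSO at a 30 μM working concentration. MTS (20 μL) added and incubated 2 h at 37 °C for viability read-out; method described as MTT assay.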

HeLa = test: Cytotoxicity against human HeLa cells at 30 uM after 48 hrs by MTS assay; format: cell-based; how it was run: as §1
HepG2 = test: Cytotoxicity against human HepG2 cells at 30 uM after 48 hrs by MTS assay; format: cell-based; settings: hepg2, 48 h; how it was run: as §1
[1] = target: T1, Tyrosine-protein phosphatase non-receptor type 1 (Homo sapiens, UniProt P18031); test: Inhibition of PTP1B (unknown origin) using p-nitrophenyl phosphate as substrate measured after 30 mins
T1 sequence (P18031 whole entry): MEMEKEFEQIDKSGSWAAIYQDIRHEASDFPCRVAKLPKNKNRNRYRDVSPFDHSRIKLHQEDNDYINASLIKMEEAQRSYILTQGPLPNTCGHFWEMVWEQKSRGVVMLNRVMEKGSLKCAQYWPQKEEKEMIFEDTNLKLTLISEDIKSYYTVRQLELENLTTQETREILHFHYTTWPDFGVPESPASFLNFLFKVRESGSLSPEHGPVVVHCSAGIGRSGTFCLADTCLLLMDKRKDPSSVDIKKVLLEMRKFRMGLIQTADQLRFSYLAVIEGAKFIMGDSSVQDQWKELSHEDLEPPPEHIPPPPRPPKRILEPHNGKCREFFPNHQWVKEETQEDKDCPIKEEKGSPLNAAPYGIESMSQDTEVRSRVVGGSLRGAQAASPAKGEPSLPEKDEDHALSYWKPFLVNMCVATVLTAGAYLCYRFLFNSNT

RPMI-8226 = test: Cytotoxicity against human RPMI8226 cells at 30 uM after 48 hrs by MTS assay; format: cell-based; settings: rpmi-8226, 48 h; how it was run: as §1
[2] = target: T2, Tyrosine-protein phosphatase non-receptor type 1 (Homo sapiens) (UniProt P18031); test: Inhibition of PTP1B (unknown origin) at 30 uM using p-nitrophenyl phosphate as substrate measured after 30 mins
T2 sequence (whole entry): T1 sequence (P18031 whole entry)
How it was run: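 30 nM PTP1B with 2 mM pNPP in 50 mM MOPS buffer, pH 6.5, with or without compound, 37 °C for 30 min. Stopped with 1 M NaOH; released pNP read at 405 nm absorbance. Oleanolic acid as positive control; IC50 from sigmoidal variable-slope dose-response fit.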

Row | IC50 [1] [µM] | inhibition [2] | SMILES | Activity (HL-60) | Activity (HeLa) | Activity (HepG2) | Activity (RPMI-8226)
1 | 4.8 | – | C=C1CCC[C@H]2[C@](C)(Cc3c(O)c(O)cc4nc(C)oc34)[C@@H](C)CC[C@]12C | Non-Toxic | Non-Toxic | Non-Toxic | Non-Toxic
2 | – | inactive | C=C1CCC[C@H]2[C@]3(C)Cc4oc(=O)cc(OC)c4[C@]3(C)CC[C@]12C | Non-Toxic | Non-Toxic | Non-Toxic | Non-Toxic
3 | – | inactive | C=C1CCC[C@@]23OC4=C(C[C@]2(C)[C@@H](C)CC[C@]13C)C(=O)C(OC)=CC4=O | Non-Toxic | Non-Toxic | Non-Toxic | Non-Toxic
4 | – | inactive | C=C1CCC[C@H]2[C@](C)(Cc3c(O)c(O)cc4ncoc34)[C@@H](C)CC[C@]12C [NAKIJINOL B] | Non-Toxic | Non-Toxic | Non-Toxic | Non-Toxic
